From ChEMBL document CHEMBL1770099, “Aromatic ring functionalization of benzolactam derivatives: new potent dopamine D3 receptor ligands” (Bioorg Med Chem Lett, 2011)

Key:
[1] = Displacement of [3H]WAY-100635 from pig 5-HT1A receptor; set-up: species or system Sus scrofa
[2] = biological target: 5-hydroxytryptamine receptor 2A (Sus scrofa, UniProt P50129); test: Displacement of [3H]Ketanserin from pig 5-HT2 receptor
D(1A) dopamine receptor = D(1A) dopamine receptor (Sus scrofa, UniProt P50130); test: Displacement of [3H]SCH-23390 from dopamine D1 receptor in pig striatal membranes; format: cell membranes, Striatum, Membrane
In short: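 Competition binding with D1-selective radioligand [3H]SCH23390 on porcine striatal membranes; Ki values are means of two to four individual competition experiments, each run in triplicate.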

D(4) dopamine receptor = biological target: T1, D(4) dopamine receptor (Homo sapiens, UniProt P21917); test: Displacement of [3H]Spiperone from human dopamine D4.4 receptor expressed in CHO cells; format: cell-based
T1 sequence (P21917 whole entry): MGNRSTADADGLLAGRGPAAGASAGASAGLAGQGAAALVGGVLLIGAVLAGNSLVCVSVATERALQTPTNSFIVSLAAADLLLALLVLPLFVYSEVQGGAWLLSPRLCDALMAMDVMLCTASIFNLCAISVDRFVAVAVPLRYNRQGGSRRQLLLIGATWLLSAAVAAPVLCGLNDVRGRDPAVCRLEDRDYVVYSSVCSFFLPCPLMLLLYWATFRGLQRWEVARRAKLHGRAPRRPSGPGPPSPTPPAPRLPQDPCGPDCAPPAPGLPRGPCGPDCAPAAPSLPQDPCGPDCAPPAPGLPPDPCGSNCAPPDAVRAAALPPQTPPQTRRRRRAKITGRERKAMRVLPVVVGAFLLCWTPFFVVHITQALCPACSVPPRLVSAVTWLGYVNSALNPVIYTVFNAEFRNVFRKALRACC
In short: (§1)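 Competition for [3H]spiperone binding to cloned human receptor (D2long, D2short or D4.4) stably expressed in CHO cells; Ki values are means of two to four individual competition experiments, each run in triplicate.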

D(3) dopamine receptor [3] = biological target: T2, D(3) dopamine receptor (Homo sapiens, UniProt P35462); test: Displacement of [3H]Spiperone from human dopamine D3 receptor expressed in CHO cells; format: cell-based
[4] = Displacement of [3H]Prazosin from pig adrenergic alpha1 receptor; set-up: species or system Sus scrofa
[5] = Selectivity ratio of Ki for dopamine D2 long receptor to Ki for dopamine D3 receptor
D(2) dopamine receptor [6] = biological target: T3, D(2) dopamine receptor (Homo sapiens, UniProt P14416); test: Displacement of [3H]Spiperone from human dopamine D2 short receptor expressed in CHO cells; format: cell-based; in short: as §1
D(2) dopamine receptor [7] = biological target: T3, D(2) dopamine receptor; test: Displacement of [3H]Spiperone from human dopamine D2 long receptor expressed in CHO cells; format: cell-based; in short: as §1
D(3) dopamine receptor [8] = biological target: T2, D(3) dopamine receptor; test: Agonist activity at human dopamine D3 receptor expressed in dhfr-deficient CHO cells assessed as [3H]thymidine incorporation; format: functional, cell-based
D(3) dopamine receptor [9] = biological target: T2, D(3) dopamine receptor; test: Binding affinity to dopamine D3 receptor

T3 sequence (P14416 whole entry): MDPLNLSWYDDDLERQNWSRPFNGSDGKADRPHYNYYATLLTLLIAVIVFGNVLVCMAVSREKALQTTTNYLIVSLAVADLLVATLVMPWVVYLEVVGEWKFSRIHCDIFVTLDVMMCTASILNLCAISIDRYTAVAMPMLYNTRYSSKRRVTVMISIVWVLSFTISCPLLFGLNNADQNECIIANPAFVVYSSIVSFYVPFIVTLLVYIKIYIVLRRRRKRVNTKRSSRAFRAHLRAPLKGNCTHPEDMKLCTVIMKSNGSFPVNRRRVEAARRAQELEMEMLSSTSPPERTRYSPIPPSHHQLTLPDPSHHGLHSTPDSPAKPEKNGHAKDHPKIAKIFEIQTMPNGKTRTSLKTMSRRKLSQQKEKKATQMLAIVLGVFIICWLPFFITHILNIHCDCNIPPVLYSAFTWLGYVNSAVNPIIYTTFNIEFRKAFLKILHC
T2 sequence (P35462 whole entry): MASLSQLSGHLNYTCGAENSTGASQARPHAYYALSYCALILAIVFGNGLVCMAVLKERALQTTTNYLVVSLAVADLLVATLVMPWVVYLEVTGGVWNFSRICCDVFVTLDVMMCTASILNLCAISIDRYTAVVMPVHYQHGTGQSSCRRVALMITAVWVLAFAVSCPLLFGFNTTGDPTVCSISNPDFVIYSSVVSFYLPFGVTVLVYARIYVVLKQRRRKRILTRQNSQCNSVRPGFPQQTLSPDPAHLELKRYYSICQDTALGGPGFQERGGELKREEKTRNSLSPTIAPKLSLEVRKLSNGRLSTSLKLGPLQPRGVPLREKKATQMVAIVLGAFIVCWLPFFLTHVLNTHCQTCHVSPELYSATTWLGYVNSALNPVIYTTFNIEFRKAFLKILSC
Chain of D(1A) dopamine receptor (P50130 whole entry): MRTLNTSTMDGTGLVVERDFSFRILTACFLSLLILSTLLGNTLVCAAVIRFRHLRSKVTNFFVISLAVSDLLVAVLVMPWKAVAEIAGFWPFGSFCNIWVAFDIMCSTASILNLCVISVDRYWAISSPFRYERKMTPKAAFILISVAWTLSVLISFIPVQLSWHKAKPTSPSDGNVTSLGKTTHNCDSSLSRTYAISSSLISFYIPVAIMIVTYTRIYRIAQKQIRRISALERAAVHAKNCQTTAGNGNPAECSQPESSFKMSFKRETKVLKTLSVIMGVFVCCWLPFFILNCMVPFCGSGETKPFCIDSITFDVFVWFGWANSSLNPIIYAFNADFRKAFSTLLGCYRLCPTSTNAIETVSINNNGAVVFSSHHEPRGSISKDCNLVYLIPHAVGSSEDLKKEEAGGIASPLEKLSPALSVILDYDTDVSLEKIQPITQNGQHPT
Chain of 5-hydroxytryptamine receptor 2A (P50129 whole entry): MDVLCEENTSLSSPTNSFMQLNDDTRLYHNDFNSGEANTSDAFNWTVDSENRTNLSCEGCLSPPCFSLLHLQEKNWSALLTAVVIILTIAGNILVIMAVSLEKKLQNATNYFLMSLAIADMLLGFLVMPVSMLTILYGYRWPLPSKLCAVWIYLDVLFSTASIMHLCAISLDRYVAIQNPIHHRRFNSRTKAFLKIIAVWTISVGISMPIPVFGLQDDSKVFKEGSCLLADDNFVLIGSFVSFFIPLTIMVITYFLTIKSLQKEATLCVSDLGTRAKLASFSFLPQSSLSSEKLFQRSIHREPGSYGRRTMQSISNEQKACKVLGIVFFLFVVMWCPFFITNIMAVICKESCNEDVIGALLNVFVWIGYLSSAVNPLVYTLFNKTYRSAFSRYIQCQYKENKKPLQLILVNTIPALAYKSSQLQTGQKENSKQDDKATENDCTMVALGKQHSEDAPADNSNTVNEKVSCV

| Structure (SMILES) | Ki [1] | Ki [2] | Ki (D(1A) dopamine receptor) | Ki (D(4) dopamine receptor) | Ki (D(3) dopamine receptor [3]) | Ki [4] | Ratio Ki [5] | Ki (D(2) dopamine receptor [6]) | Ki (D(2) dopamine receptor [7]) | EC50 (D(3) dopamine receptor [8]) | Ki (D(3) dopamine receptor [9]) |
| --- | --- | --- | --- | --- | --- | --- | --- | --- | --- | --- | --- |
| COc1ccccc1N1CCN(CCCCN2CCc3cc(-c4ccncc4)ccc3C2=O)CC1 | 13 nM | 160 nM | 380 nM | 3.4 nM | 0.12 nM | 2.2 nM |  |  |  |  |  |
| COc1ccccc1N1CCN(CCCCNC(=O)c2ccc(-c3ccc(C(C)=O)cc3)cc2)CC1 |  |  |  |  |  |  | 130 |  |  |  |  |
| COc1ccc2c(c1)CCCN(CCCCN1CCN(c3ccccc3OC)CC1)C2=O | 2.5 nM | 810 nM | 2100 nM | 3 nM | 0.27 nM | 3.7 nM |  | 0.93 nM | 3.2 nM |  |  |
| COc1ccccc1N1CCN(CCCCN2CCc3ccccc3C2=O)CC1 | 2.4 nM | 990 nM | 2500 nM | 1.9 nM |  | 2.3 nM |  | 7 nM | 21 nM |  |  |
| COc1ccccc1N1CCN(CCCCN2CCc3cc(-c4ccccc4)ccc3C2=O)CC1 | 38 nM | 330 nM | 640 nM | 3.4 nM | 0.25 nM | 5.4 nM |  | 15 nM | 38 nM | 3.3 nM |  |
| CC(=O)Nc1ccc(CCN2C[C@@H]3COc4ccc(C#N)cc4[C@H]3C2)cc1 |  |  |  |  |  |  | 37 |  |  |  | 2 nM |
| COc1ccccc1N1CCN(CCCCN2CCCc3ccccc3C2=O)CC1 | 1.7 nM | 1100 nM | 2900 nM | 1.3 nM | 0.27 nM | 5.7 nM |  | 1.5 nM | 3.9 nM | 0.33 nM |  |
| Cc1nc(-c2ccc(C(=O)N[C@H]3CC[C@H](CCN4CCc5ccc(S(C)(=O)=O)cc5CC4)CC3)cc2)no1 |  |  |  |  |  |  | 100 |  |  |  | 4 nM |
| COc1ccccc1N1CCN(CCCCN2CCc3cc(F)ccc3C2=O)CC1 | 1.7 nM | 840 nM | 2300 nM | 2.8 nM | 1.6 nM | 3.1 nM |  | 9.2 nM | 26 nM |  |  |
| COc1ccccc1N1CCN(CCCCN2CCc3cc(-c4ccco4)ccc3C2=O)CC1 | 19 nM | 330 nM | 580 nM | 3.3 nM | 0.21 nM | 1.6 nM |  | 4.8 nM | 16 nM | 2.3 nM |  |
| COc1ccccc1N1CCN(CCCCN2CCc3cc(C#N)ccc3C2=O)CC1 | 3.8 nM | 430 nM | 3200 nM | 6.1 nM | 1.3 nM | 3.8 nM |  | 22 nM | 38 nM |  |  |
| COc1ccccc1N1CCN(CCCCN2CCc3c(cccc3-c3ccccc3)C2=O)CC1 | 47 nM | 230 nM | 220 nM | 9.8 nM | 12 nM | 1.3 nM |  | 63 nM | 52 nM |  |  |
| COc1ccccc1N1CCN(CCCCN2CCCc3cc(-c4cccs4)ccc3C2=O)CC1 | 68 nM | 530 nM | 920 nM | 2.9 nM | 0.29 nM | 9.7 nM |  | 2.1 nM | 5.1 nM |  |  |
| COc1ccccc1N1CCN(CCCCN2CCc3cc(-c4cccs4)ccc3C2=O)CC1 | 6.2 nM | 190 nM | 480 nM | 2.3 nM | 0.12 nM | 3.7 nM |  | 6.9 nM | 11 nM | 2.8 nM |  |
| C#Cc1ccc2c(c1)CCN(CCCCN1CCN(c3ccccc3OC)CC1)C2=O | 14 nM | 920 nM | 1900 nM | 4.1 nM | 0.5 nM | 2.4 nM |  | 8.8 nM | 24 nM |  |  |
